GRK2 aptamer HTS: compounds blocking aptamer binding on GRK2 – biochemical, human GRK2, bead flow cytometry, HTS, primary screen; AID 488847, 2010; inhibition of aptamer binding, % at 10 µM; 330,000 tested, 0.59% active; FAM-aptamer displacement from GRK2;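 active means inhibition of aptamer binding above 40%, roughly 3 SD of noise, on plates passing a quality check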;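 further: median bead fluorescence of bound FAM aptamer so fluorescent compounds give negative values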
STEP block: STEP phosphatase inhibitors, primary screen, biochemical, fluorescence intensity, uHTS; Tyrosine-protein phosphatase non-receptor type 5 (Homo sapiens), P54829; recombinant STEP, OMFP fluorogenic substrate; inhibition, % at 20 µM; 360,000 tested, 0.25% active; AID 588621, 2011;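 active means inhibition at 20 µM, scaled per plate between control wells, above about 37%, limit read from the data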
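Also added – OMFP at 25 µM · Test system – STEP tyrosine phosphatase · Technique – FITC-channel fluorescence of OMFP product · Schedule – 20 min at room temperature, dark · Evaluation – control-normalized % inhibition with plate pattern correction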
Scp-1 inhibitor: Scp-1 phosphatase inhibitors, primary screen, biochemical, colorimetric, uHTS; Carboxy-terminal domain RNA polymerase II polypeptide A small phosphatase 1 (Homo …; Recombinant Scp1, phosphopeptide, malachite green phosphate absorbance; inhibition, % at 20 µM; 340,000 tested, 0.88% active; AID 493091, 2011;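 active means inhibition above about 50% at 20 µM, limit read from the data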
Target sequence (Q9GZU7 76-261 limits assumed): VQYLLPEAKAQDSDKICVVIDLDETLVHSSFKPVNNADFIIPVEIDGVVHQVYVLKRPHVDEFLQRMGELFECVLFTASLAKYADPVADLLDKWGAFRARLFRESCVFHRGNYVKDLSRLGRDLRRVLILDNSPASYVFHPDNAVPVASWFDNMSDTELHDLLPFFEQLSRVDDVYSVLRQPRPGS
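System: truncated SCP-1 phosphatase (76-261aa); medium: Tris acetate buffer pH 5.5 with MgCl2 and Tween-20; incubation: 45 min room-temperature reaction, 5 min colour, 30 min stabiliser; compound: single 20 µM dose, 1% DMSO; reagent: Phosphorylated 17-residue peptide substrate; read-out: % inhibition at 20 µM; technique: colorimetric free-phosphate detection, absorbance 630 nm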
SUMO1 PPI mod: modulators of SUMO1 protein-protein interactions, primary screen, biochemical, uHTS; Small ubiquitin-related modifier 1 (Homo sapiens), P63165; SUMO1 binding to a labelled peptide, TR-FRET, 1 h; inhibition, % at 20 µM; 360,000 tested, 0.33% active; in the data active means inhibition above about 37%
Target sequence (P63165 whole entry, looked up): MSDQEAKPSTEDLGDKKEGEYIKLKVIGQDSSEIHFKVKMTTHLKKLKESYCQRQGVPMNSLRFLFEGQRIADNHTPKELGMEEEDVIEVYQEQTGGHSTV
LMPTP block: LMPTP phosphatase inhibitors, primary screen, biochemical, fluorescence intensity, uHTS | Low molecular weight phosphotyrosine protein phosphatase (Homo sapiens), P24666 | recombinant LMPTP-A, OMFP fluorogenic substrate | inhibition, % at 20 µM | 360,000 tested, 0.22% active;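 active means compounds that cut the enzyme signal by at least half of the control window in the single-dose screen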
Target sequence (P24666 whole entry, looked up): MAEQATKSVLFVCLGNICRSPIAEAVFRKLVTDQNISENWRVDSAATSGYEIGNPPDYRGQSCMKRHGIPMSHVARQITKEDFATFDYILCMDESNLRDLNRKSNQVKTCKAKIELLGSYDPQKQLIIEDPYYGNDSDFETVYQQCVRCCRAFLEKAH
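Test system – LMPTP-A phosphatase enzyme · Quantity – 0.625 nM LMPTP-A final · Reagent – OMFP substrate, 400 µM final · Dosing – one test concentration per compound, 20 µM, with 3% DMSO overall · Timing – 50 min enzyme reaction at room temperature, protected from light · Detection – fluorescence intensity · Controls – substrate-only low control, DMSO enzyme-plus-substrate high control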
DNMT1 block: human DNMT1 methyltransferase inhibitors, primary screen, biochemical, molecular beacon, fluorescence, HinP1I cleavage, uHTS | AID 588458, 2011 | 360,000 tested, 0.83% active | DNA (cytosine-5)-methyltransferase 1 (Homo sapiens), P26358 | inhibition (reported as % activation of signal), % at 10 µM; in the data active means inhibition above about 50%
DNMT1 confirm: DNMT1 methyltransferase inhibitor retest, confirmation, biochemical, molecular beacon, fluorescence, single concentration. shares compounds with DNMT1 block. DNMT1 molecular beacon HinP1I cleavage. inhibition, % at 10 µM. 2,300 tested, 8% active. AID 602385, 2012;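 active means average inhibition of at least 30% in the single-concentration confirmation test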
Beacon interf: counter-screen for DNMT1 inhibitors: spectral interference; shares compounds with DNMT1 block; DNMT1 molecular beacon spectral interference counterscreen, fluorescence 485/520; activation (fluorescence interference), % at 10 µM; 2,300 tested, 1% active;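 active means activation of at least 30% at 10 µM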;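 further: DNMT1 catalytic domain with a HinP1I cleavage step and a FAM/dabcyl DNA beacon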
Hits are given with their value; 0 = inactive; - = no result given. Sampled rows, rich in hits. Any-hit rate of the full collection: about 2.1%.

SMILES | GRK2 aptamer HTS | STEP block | Scp-1 inhibitor | SUMO1 PPI mod | LMPTP block | DNMT1 block | DNMT1 confirm | Beacon interf
COc1ccc(NC(=O)c2cc(C3CCCCN3C(=O)OCc3ccccc3)on2)c(C)c1 (stereo not drawn) | - | 0 | - | 0 | 0 | 0 | - | -
NC(=O)CC[C@H](NC(=O)c1ccc(F)cc1)C(=O)OCC(=O)NCc1ccc(F)cc1 | 0 | 0 | 0 | 0 | 0 | 52 | 0 | 0
OC1CCCN(Cc2ccc3ccc4cccc5ccc2c3c45)C1 (stereo not drawn) | 0 | 0 | 0 | 0 | 0 | 65 | 0 | 0
NC(=O)CC[C@H](NC(=O)c1ccc(F)cc1)C(=O)OCC(=O)Nc1c(F)c(F)c(F)c(F)c1F | 0 | 0 | 0 | 0 | 0 | 0 | - | -
COc1ccc(N2CC(O)=C(c3nc(-c4ccccc4)cs3)C2=N)cc1 | 0 | 0 | 0 | 0 | 0 | 0 | - | -
O=C(COC(=O)Cc1ccsc1)NCc1ccccc1 | 0 | 0 | 0 | 0 | 0 | 74.0 | 0 | 0
CCC1S/C(=N/S(=O)(=O)c2ccc(N)cc2)NC1=O (stereo not drawn) | - | 0 | 0 | 0 | 0 | 66 | 0 | 0
Cc1cc(/C=C2\SC(=S)NC2=O)c(C)n1C1CC1 | 0 | 0 | 0 | 0 | 0 | 66 | 0 | 0
Cc1ccc(-n2cccc2/C=C2/C(=N)N3C(=NC2=O)SN=C3S(C)(=O)=O)cc1 | 0 | 0 | 0 | 0 | 0 | 76.3 | 0 | 0
COC(=O)c1ccc2nc(-c3ccc(F)cc3)c(Cc3ccsc3)n2c1 | - | 0 | - | 0 | 0 | 0 | - | -
N#Cc1nc(-c2cccs2)oc1NCC1CCCO1 (stereo not drawn) | 0 | 0 | 0 | 0 | 0 | 67.1 | 0 | 0
O=C(N/N=C/c1ccc2c(c1)OCO2)c1cc(-c2ccccc2)nc2ccccc12 | 0 | 0 | 0 | 0 | 0 | 0 | - | -
COc1ccccc1/C=c1\sc2nc(-c3ccccc3OC)nn2c1=O | 0 | 0 | 0 | 0 | 0 | 0 | - | -
COc1ccc(CCN(Cc2ccccn2)C(=S)Nc2cccc(C)c2)cc1OC | 0 | 0 | 0 | 0 | 0 | 0 | - | -
O=C(O)c1ccc(C(=O)c2ccc3c(c2)C(=O)N(CCO)C3=O)cc1 | 0 | 0 | 0 | 0 | 0 | 88 | 0 | 0
Nc1ccc2c(c1)[nH]c(=O)c1ccccc12 | - | 0 | 0 | 0 | 0 | 80 | 0 | 0
C[n+]1ccccc1/C=C/c1cc(Br)ccc1O | 0 | 0 | 0 | 0 | 0 | 0 | - | -
Cc1ccc(N(CC(=O)NC2CCCCC2)C(=O)CNC(=O)c2ccco2)c(C)c1 | 0 | 0 | 0 | 0 | 0 | 0 | - | -
CCn1cnc2c1c(=O)n(Cc1cccc(Br)c1)c(=O)n2Cc1ccccc1 | 0 | 0 | 0 | 0 | 0 | 68 | 0 | 0
CC1(c2nnnn2Cc2ccccc2)CCC(=O)N1Cc1cccs1 (stereo not drawn) | - | - | - | 0 | 0 | - | - | -
COc1cccc(NC(=O)CN2CCc3ccccc3C2)c1 | 0 | 0 | 0 | 0 | 0 | 0 | - | -
COc1ccc(C(C)(O)c2nc(-c3csc4ccccc34)cs2)cc1 (stereo not drawn) | - | 0 | - | 0 | 0 | 0 | - | -
COC(=O)c1cc2occc2n1Cc1nc(-c2ccccc2Cl)oc1C | 0 | 0 | 0 | 0 | 0 | 86 | 0 | 0
CC(=O)NN1C(=O)/C(=C\c2ccc(Br)o2)SC1=S | 0 | 0 | 0 | 0 | 0 | 81 | 0 | 0
O=C(O)c1ccc(N/N=C/C=C/c2ccc([N+](=O)[O-])o2)cc1 | 91 | 43 | 58 | 0 | 0 | 72 | 0 | 0
SMILES | GRK2 aptamer HTS | STEP block | Scp-1 inhibitor | SUMO1 PPI mod | LMPTP block | DNMT1 block | DNMT1 confirm | Beacon interf
Nc1c(C(=O)N/N=C/c2ccc(OCc3ccccc3)cc2)cnn1-c1ccccc1 | 0 | 0 | 0 | 0 | 50 | 51 | 0 | 0
CCCCCN(C(=O)CCC(=O)OC(C)C(=O)c1ccc(Cl)cc1)c1c(N)n(CCCC)c(=O)[nH]c1=O (stereo not drawn) | 0 | 0 | 0 | 0 | 0 | 0 | - | -
CCC1(c2ccc(OC)cc2)NC(=O)N(CC(=O)NC2CCCCC2C)C1=O (stereo not drawn) | 0 | 0 | 0 | 0 | 0 | 0 | - | -
CC(Sc1nc(=O)cc(N)n1CCc1ccccc1)C(=O)NCc1ccccc1 (stereo not drawn) | 0 | 0 | 0 | 0 | 0 | 0 | - | -
CCOc1ncccc1C(=O)OCC(=O)c1ccc(Br)s1 | 0 | 0 | 0 | 0 | 0 | 0 | - | -
COc1ccc(C(=O)Nc2cccc3c2CCCC3)cc1OC | 0 | 0 | 0 | 0 | 0 | 0 | - | -
O=c1c2ccccc2oc2cc(Br)ccc12 | - | 0 | 0 | 0 | 0 | 0 | - | -
COC(=O)CC1C(=O)NCCN1C(=S)Nc1ccccc1Cl (stereo not drawn) | 0 | 0 | 0 | 0 | 0 | 0 | - | -
COc1ccc(C=O)cc1CSc1ccccn1 | 0 | 0 | 0 | 0 | 0 | 0 | - | -
O=C1CC(NCC2CCCO2)C(=O)N1c1ccc(F)cc1 (stereo not drawn) | 0 | 0 | 0 | 0 | 0 | 80.6 | 0 | 0
Cc1noc(C)c1CCC(=O)N1CCCC(N2CCN(c3ccc(F)cc3)CC2)C1 (stereo not drawn) | 0 | 0 | 0 | 0 | 0 | 86 | 0 | 0
O=C(c1ccc(N2C(=O)c3ccccc3C2=O)cc1)N1CCN(S(=O)(=O)c2ccccc2F)CC1 | - | 0 | - | 0 | 0 | 0 | - | -
COC(=O)c1c(NC(=O)CN2C(=O)NC3(CCC(C)CC3)C2=O)sc2c1CCC2 (stereo not drawn) | 0 | 0 | 0 | 0 | 0 | 0 | - | -
COC(=O)C[C@H]1c2cc(C(F)(F)F)ccc2S(=O)(=O)N1Cc1ccc(OC)cc1 | 0 | 0 | 0 | 0 | 0 | 0 | - | -
COc1ccc(-c2cc(C#N)nc(N3CCN(C)CC3)n2)cc1 | 0 | 0 | 0 | 0 | 0 | 0 | - | -
COc1ccc2c(c1OC)C(=O)N1c3ccccc3N=C(c3ccc([N+](=O)[O-])cc3)CC21 (stereo not drawn) | 0 | 0 | 0 | 0 | 0 | 62.4 | 0 | 0
COc1ccc(CNC(=O)C2CC(c3ccccc3C(F)(F)F)=NO2)cc1 (stereo not drawn) | 0 | 0 | 0 | 0 | 0 | 72.0 | 0 | 0

Assay outcomes deposited in PubChem by several laboratories.
